Measurements from ChEMBL document CHEMBL3400073, “Design, synthesis and biological evaluation of new hybrid anticonvulsants derived from N-benzyl-2-(2,5-dioxopyrrolidin-1-yl)propanamide and 2-(2,5-dioxopyrrolidin-1-yl)butanamide derivatives” (Bioorg Med Chem, 2015).
Calls of active or inactive are those of the source. No cut-off for these calls is given here.

Experiments:
Mus musculus [1] = experiment: Neurological toxicity in Albino Swiss CD1 mouse at 100 mg/kg, ip after 0.5 hrs by rotarod test; type: organism-based; parameters: dose 100 mg/kg, route intraperitoneal; conditions: in vivo
Outline: (§1)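 Mice were trained on a 2 cm rod for 3 min, with unlimited trials, at least 24 h before testing. Each was then dosed ip at 100 mg/kg and tested at 10 rpm 0.5 h or 2 h later, in groups of 4. Failure to stay on the rod for at least 1 min indicated neurotoxicity.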

Mus musculus [2] = experiment: Anticonvulsant activity in Albino Swiss CD1 mouse at 100 mg/kg, ip after 0.5 hrs by maximal electroshock test; type: functional, organism-based; parameters: dose 100 mg/kg
Outline: (§2)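 Male CD-1 mice, 16–26 g, in groups of 4, each mouse used once, were given 100 mg/kg ip (0.1 mL/10 g, methylcellulose vehicle). MES used 25 mA, 500 V, 50 Hz delivered by ear electrodes for 0.2 s, and absence of hindlimb tonic extension counted as protection. In scPTZ, mice without clonic convulsions over 30 min of observation counted as protected. Both tests were run 0.5 h or 2 h after dosing.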

Mus musculus [3] = experiment: Anticonvulsant activity in Albino Swiss CD1 mouse at 100 mg/kg, ip after 0.5 hrs by subcutaneous pentylenetetrazole test; type: functional, organism-based; parameters: dose 100 mg/kg; outline: as §2
Mus musculus [4] = experiment: Anticonvulsant activity in Albino Swiss CD1 mouse at 100 mg/kg, ip after 2 hrs by maximal electroshock test; type: functional, organism-based; parameters: dose 100 mg/kg; outline: as §2
Mus musculus [5] = experiment: Anticonvulsant activity in Albino Swiss CD1 mouse at 100 mg/kg, ip after 2 hrs by subcutaneous pentylenetetrazole test; type: functional, organism-based; parameters: dose 100 mg/kg; outline: as §2
Mus musculus [6] = experiment: Neurological toxicity in Albino Swiss CD1 mouse at 100 mg/kg, ip after 2 hrs by rotarod test; type: organism-based; parameters: dose 100 mg/kg, route intraperitoneal; conditions: in vivo; outline: as §1
Mus musculus [7] = experiment: Anticonvulsant activity in intraperitoneally dosed Albino Swiss CD1 mouse assessed as time to peak effect after 2 hrs by subcutaneous pentylenetetrazole test; type: functional
Mus musculus [8] = experiment: Anticonvulsant activity in intraperitoneally dosed Albino Swiss CD1 mouse assessed as time to peak effect by maximal electroshock test; type: functional
Mus musculus [9] = experiment: Anticonvulsant activity in intraperitoneally dosed Albino Swiss CD1 mouse by subcutaneous pentylenetetrazole test; type: functional
Outline: (§3)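 Male CD-1 mice were dosed ip (0.1 mL/10 g, methylcellulose vehicle), at least four dose groups of 6 mice each. Protection in MES meant no hindlimb tonic extension after a 25 mA, 50 Hz, 0.2 s ear-electrode shock. Protection in scPTZ meant no clonus over 30 min.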

Mus musculus [10] = organism: Mus musculus; experiment: Protective index, ratio of neurotoxic TD50 in Albino Swiss CD1 mouse by rotarod test to anticonvulsant ED50 in Albino Swiss CD1 mouse by maximal electroshock test
Outline: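 The protective index is the rotarod TD50 divided by the MES or scPTZ ED50. Each value came from ip dosing in male CD-1 mice with probit analysis, and the reference drugs were tested under the same conditions.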

[11] = Neurological toxicity in intraperitoneally dosed Albino Swiss CD1 mouse by rotarod test; type: organism-based; conditions: in vivo, ip
Outline: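 Mice trained on the rotarod were given various ip doses, four groups in all, and tested at 10 rpm. Failure to stay on the rod for at least 1 min indicated neurotoxicity.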

Mus musculus [12] = experiment: Anticonvulsant activity in intraperitoneally dosed Albino Swiss CD1 mouse by maximal electroshock test; type: functional; conditions: Albino Swiss CD1, ip; outline: as §3
Mus musculus [13] = experiment: Anticonvulsant activity in intraperitoneally dosed Albino Swiss CD1 mouse after 0.5 hrs by maximal electroshock test; type: functional; outline: as §3

Compound	Activity (Mus musculus [1])	Activity (Mus musculus [2])	Activity (Mus musculus [3])	Activity (Mus musculus [4])	Activity (Mus musculus [5])	Activity (Mus musculus [6])	Time (Mus musculus [7])	Time (Mus musculus [8])	ED50 (Mus musculus [9])	Ratio TD50/ED50 (Mus musculus [10])	TD50 [11]	ED50 (Mus musculus [12])	MED50 (Mus musculus [13])
CC(C(=O)NCC1CCCCC1)N1C(=O)CCC1=O (configuration not stated)	Non-toxic	inactive	inactive	inactive	inactive	Non-toxic	–	–	–	–	–	–	–
NC(=O)N1c2ccccc2C=Cc2ccccc21 [CARBAMAZEPINE]	–	–	–	–	–	–	0.5 h	0.5 h	> 100 mg/kg	3.47	49.3 mg/kg	14.2 mg/kg	–
CCC1(C)CC(=O)NC1=O (configuration not stated) [ETHOSUXIMIDE]	–	–	–	–	–	–	0.25 h	0.25 h	–	–	–	> 500 mg/kg	–
CC1CC(=O)N(C(C)C(=O)NCc2ccc(F)cc2)C1=O (racemic)	Non-toxic	inactive	inactive	inactive	inactive	Non-toxic	–	–	–	–	–	–	–
CCC(C(=O)NCC1CCCCC1)N1C(=O)CCC1=O (racemic)	Non-toxic	inactive	inactive	inactive	inactive	Non-toxic	–	–	–	–	–	–	–
CC(C(=O)NCc1ccccc1Cl)N1C(=O)CCC1=O (racemic)	Non-toxic	–	inactive	inactive	inactive	Non-toxic	0.5 h	0.5 h	–	4.57	340 mg/kg	74.5 mg/kg	100 mg/kg
CC1CC(=O)N(C(C)C(=O)NCc2cccc(F)c2)C1=O (racemic)	Non-toxic	–	inactive	inactive	inactive	Non-toxic	0.5 h	0.5 h	–	2.29	297 mg/kg	130 mg/kg	100 mg/kg
CC1CC(=O)N(C(C)C(=O)NCc2cccc(Cl)c2)C1=O (racemic)	Non-toxic	–	inactive	inactive	inactive	Non-toxic	0.5 h	0.5 h	–	2.73	247 mg/kg	90.3 mg/kg	100 mg/kg
COC[C@@H](NC(C)=O)C(=O)NCc1ccccc1 [LACOSAMIDE]	–	–	–	–	–	–	0.5 h	0.5 h	> 500 mg/kg	–	–	9.24 mg/kg	–
CC(C(=O)NCc1ccccc1C(F)(F)F)N1C(=O)CCC1=O (racemic)	Non-toxic	inactive	inactive	inactive	inactive	Non-toxic	–	–	–	–	–	–	–
CC1CC(=O)N(C(C)C(=O)NCc2ccc(Cl)cc2)C1=O (racemic)	Non-toxic	inactive	inactive	inactive	inactive	Non-toxic	–	–	–	–	–	–	–
CC1CC(=O)N(C(C)C(=O)NCc2ccccc2C(F)(F)F)C1=O (racemic)	Non-toxic	inactive	inactive	inactive	inactive	Non-toxic	–	–	–	–	–	–	–
CC(C(=O)NCc1cccc(C(F)(F)F)c1)N1C(=O)CCC1=O (racemic)	Non-toxic	–	inactive	inactive	inactive	Non-toxic	0.5 h	0.5 h	–	3.59	332 mg/kg	92.4 mg/kg	100 mg/kg
CCCC(CCC)C(=O)O [VALPROIC ACID]	–	–	–	–	–	–	0.5 h	0.5 h	–	–	–	–	–
CC1CC(=O)N(C(C)C(=O)NCC2CCCCC2)C1=O (racemic)	Non-toxic	inactive	inactive	inactive	inactive	Non-toxic	–	–	–	–	–	–	–
CC(C(=O)NCc1ccc(F)cc1)N1C(=O)CCC1=O (racemic)	Non-toxic	inactive	inactive	inactive	inactive	Non-toxic	–	–	–	–	–	–	–
CC1CC(=O)N(C(C)C(=O)NCc2cccc(C(F)(F)F)c2)C1=O (racemic)	Non-toxic	inactive	inactive	inactive	inactive	Non-toxic	–	–	–	–	–	–	–
CC1CC(=O)N(C(C)C(=O)NCc2ccccc2F)C1=O (racemic)	Non-toxic	–	inactive	inactive	inactive	Non-toxic	0.5 h	0.5 h	–	2.97	239 mg/kg	80.5 mg/kg	100 mg/kg
CC(C(=O)NCc1cccc(Cl)c1)N1C(=O)CCC1=O (racemic)	Non-toxic	–	inactive	inactive	inactive	Non-toxic	0.5 h	0.5 h	–	4.23	347 mg/kg	82 mg/kg	100 mg/kg
CC(C(=O)NCc1cccc(F)c1)N1C(=O)CCC1=O (racemic)	Non-toxic	–	inactive	inactive	inactive	Non-toxic	0.5 h	0.5 h	–	>6.46	> 500 mg/kg	77.4 mg/kg	100 mg/kg
CC1CC(=O)N(C(C)C(=O)NCc2ccccc2Cl)C1=O (racemic)	Non-toxic	–	inactive	inactive	inactive	Non-toxic	0.5 h	0.5 h	–	3.2	275 mg/kg	85.8 mg/kg	100 mg/kg
